Measured values from different studies.
Compare with care: the assays were run in different laboratories.

| SMILES | species | matrix | route | dose | setting | measurement | result |
| --- | --- | --- | --- | --- | --- | --- | --- |
| COC(=O)CN(CCCc1ccccc1)CC(=O)N[C@@H](Cc1c[nH]cn1)c1nc(C)no1 | male C57BL/6 mouse | plasma | intraperitoneal | 30 mg/kg |  | AUC | 0.2 µg·h/mL |
| CCc1cc(C(=O)NC)c2nccc(N3CCc4c(cc(Cn5ccnc5)cc4-c4cn(C)nc4C(F)(F)F)C3=O)c2c1 | male CD-1 mouse | plasma | oral | 150 mg/kg |  | AUC(0-inf) | 527 µg·h/mL |
| Cc1noc([C@H](Cc2c[nH]cn2)NC(=O)CN(CCCc2ccccc2)CC(=O)O)n1 | male C57BL/6 mouse | plasma | intraperitoneal | 30 mg/kg |  | AUC | 1.9 µg·h/mL |
| CC[C@H](C)[C@@H]1NC(=O)[C@@](C)(NC(=O)[C@H](CCCNC(=N)N)NC(=O)[C@H](CC(C)C)NC(=O)[C@@H](NC(=O)[C@H](CCC(N)=O)NC(=O)[C@H](CC(C)C)NC(C)=O)[C@@H](C)O)CCCC=CCCC[C@@](C)(C(=O)N[C@@H](CC(C)C)C(=O)N[C@@H](Cc2ccc3ccccc3c2)C(N)=O)NC(=O)[C@H](CCCNC(=N)N)NC(=O)[C@H](CCC(N)=O)NC1=O | male BALB/c mouse | plasma | intravenous | 5 mg/kg |  | AUC | 76 µM·h |
| CC(C)(O)c1cn(-c2ccc(-c3cccc(S(C)(=O)=O)c3)cc2)c(C(C)(C)c2ccccc2Cl)n1 | male C57BL/6 mouse | serum | oral | 10 mg/kg |  | AUC | 57 µM·h |
| Cc1nc(-c2cnc(NC(C)C)n(C)c2=O)ccc1Oc1ccnc(-c2cnn(C)c2)c1 | female mouse | plasma | oral | 30 mg/kg | single dose | AUC(0-inf) | 285 µg·h/mL |
| NC[C@@H]1O[C@H](O[C@H]2[C@@H](O)[C@H](O[C@@H]3[C@@H](O)[C@H](N)C[C@H](N)[C@H]3O[C@H]3O[C@H](CO)[C@@H](O)[C@H](O)[C@H]3N)O[C@@H]2CO)[C@H](N)[C@@H](O)[C@@H]1O | male BALB/c mouse | plasma | oral | 500 mg/kg |  | AUC | 3.4 µg·h/mL |
| CC(C)(C)c1ccc(O)c(CN(Cc2cc(C(C)(C)C)ccc2O)C2CCC(NC(N)=O)CC2)c1 (stereo not shown) | male C57BL/6 mouse | plasma | oral | 10 mg/kg | single dose | AUC(0-inf) | 6.62 µg·h/mL |
| OC[C@H]1O[C@@H](c2ccc(Cl)c(Cc3ccc(O[C@H]4CCOC4)cc3)c2)[C@H](O)[C@@H](O)[C@@H]1O | CD-1 mouse | plasma | intravenous | 5 mg/kg |  | AUC | 1.45 µg·h/mL |
| COc1ccc2nccc(N3CCc4c(cc(Cn5ccnc5)cc4-c4cn(C)nc4C(F)(F)F)C3=O)c2c1 | male CD-1 mouse | plasma | intravenous | 3 mg/kg |  | AUC(0-inf) | 1.84 µg·h/mL |
| CC(C)(O)c1cn(-c2ccc(-c3ccc(CO)c(S(C)(=O)=O)c3)cc2)c(Cc2ccccc2Cl)n1 | male C57BL/6 mouse | serum | oral | 10 mg/kg |  | AUC | 13 µM·h |
| C=CC(=O)N1CC2CC(n3nc(-c4ccc(C(=O)Nc5ccccn5)cc4)c4c(N)ncnc43)CC2C1 (stereo not shown) | SCID mouse | plasma | oral | 1 mg/kg |  | AUC(0-t) | 0.175 µg·h/mL |
| COc1ccc(C(O)COc2ccc(-c3csc(-c4ccc(OCC(O)c5ccc(OC)c(OC)c5)cc4)n3)cc2)cc1OC (stereo not shown) | C57BL/6 mouse | plasma | oral | 30 mg/kg |  | AUC(0-t) | 34 µg·h/mL |
